Key:
[1] = Metabolic stability in rat liver microsomes at 10 uM after 3 hrs by LC/MS analysis; type: ADME; details: read-out: Stability
[2] = Cytotoxicity against human U937 cells assessed as cell death after 72 hrs by sulforhodamine B assay; details: U-937, 72 h
Mus musculus [3] = assay: Toxicity in C57BL/6 mouse at 200 mg/kg, ip measured over 24 hrs; type: organism-based; parameters: dose 200 mg/kg, route intraperitoneal; details: in vivo
Procedure, shortened: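 Tolerability: C57BL/6 mice aged 8-10 weeks, n = 3 per cohort, given a single 200 mg/kg i.p. dose formulated at 5 mg/mL in 200 mg/mL HPβCD, pH 5.5. Signs classed as excitatory or depressive and graded mild to severe.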

U-937 [4] = assay: Induction of apoptosis in human U937 cells assessed as viable cells at 50 uM after 12 hrs by annexin V-FITC/propidium iodide staining-based flow cytometric analysis (reference value: 96%); type: functional; details: U-937, 12 h, read-out: Activity
[5] = AUC in C57/BL6 mouse at 25 mg/kg, po by LC/MS/MS analysis; type: ADME, organism-based; parameters: dose 25 mg/kg, route oral; details: plasma
EL4 = assay: Cytotoxicity against mouse EL4 cells assessed as cell death after 72 hrs by sulforhodamine B assay; type: functional, cell-based; details: EL4, 72 h
Procedure, shortened: (§1)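 Jurkat plated at 25,000 cells/well; GL-1 and EL4 at 15,000 cells/well. Nine half-log doses, 0.01–100 µM, in triplicate. SRB staining after TCA fixation, absorbance 510 nm. Percent death normalized to a positive death control (100%) and DMSO (0%). Logistic fit gives IC50, mean of three experiments ± s.e.m.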

Jurkat = assay: Cytotoxicity against human Jurkat cells assessed as cell death after 72 hrs by sulforhodamine B assay; type: functional, cell-based; procedure, shortened: as §1
[6] = Oral bioavailability in C57/BL6 mouse at 25 mg/kg by LC/MS/MS analysis; type: ADME, organism-based; details: in vivo
Liver microsome = assay: Drug metabolism in rat liver microsomes assessed as formation of N-dealkylated, dihydroxylated and multiple monooxygenated products at 10 uM after 3 hrs by LC/MS analysis; type: ADME
Mus musculus [7] = assay: Elimination half life in C57/BL6 mouse at 25 mg/kg, iv and po by LC/MS/MS analysis; type: ADME, organism-based; parameters: dose 25 mg/kg, route oral; details: in vivo
[8] = Cytotoxicity against dog GL1 cells assessed as cell death after 72 hrs by sulforhodamine B assay; type: functional, cell-based; details: Canis lupus familiaris; procedure, shortened: as §1
[9] = Elimination half life in dog at 1 mg/kg, iv; type: ADME, organism-based, Canis lupus familiaris; parameters: dose 1 mg/kg, route intravenous; details: in vivo, read-out: beta t1/2 (converted)
U-937 [10] = assay: Induction of apoptosis in human U937 cells assessed as necrotic cells at 50 uM after 12 hrs by annexin V-FITC/propidium iodide staining-based flow cytometric analysis relative to control; type: functional
[11] = Cytotoxicity against dog OSW cells assessed as cell death after 72 hrs by sulforhodamine B assay; type: functional, cell-based; details: Canis lupus familiaris
U-937 [12] = assay: Induction of apoptosis in human U937 cells assessed as early apoptotic cells at 50 uM after 12 hrs by annexin V-FITC/propidium iodide staining-based flow cytometric analysis (reference value: 2%); type: functional
[13] = AUC in C57/BL6 mouse at 25 mg/kg, iv by LC/MS/MS analysis; type: ADME, organism-based; parameters: dose 25 mg/kg, route intravenous; details: plasma
Serum [14] = assay: Drug uptake in C57/BL6 mouse serum at 25 mg/kg, iv measured after 5 to 6 hrs by LC/MS/MS analysis; type: ADME, organism-based; parameters: dose 25 mg/kg, route intravenous; details: in vivo
Procedure, shortened: (§2)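 Mouse PK: C57/BL6 mice, n = 2 per cohort per time point, 25 mg/kg given by tail vein injection or oral gavage; formulated at 5 mg/mL in 200 mg/mL HPβCD, pH 5.5. Mice sacrificed at set times, blood collected, EDTA plasma frozen at -80°C. Levels measured by LC/MS/MS (Polar-RP column, formic acid/methanol gradient, negative ESI) against an internal standard.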

U-937 [15] = assay: Induction of apoptosis in human U937 cells assessed as late apoptotic cells at 50 uM after 12 hrs by annexin V-FITC/propidium iodide staining-based flow cytometric analysis (reference value: 2%); type: functional
[16] = Metal chelating activity of the compound assessed as zinc complex formation after 5 mins by EGTA fluorescence titration Assay; type: physicochemical
[17] = molecular target: T1, Caspase-3/Caspase-7 (Homo sapiens) (UniProt P42574+P55210); assay: Activation of Caspase 3/7 in human U937 cells assessed as cleavage of Ac-DEVD-AFC at 30 uM after 16 hrs by fluorescence assay relative to control; type: cell-based; details: U-937
T1 sequence (P42574 whole entry, looked up): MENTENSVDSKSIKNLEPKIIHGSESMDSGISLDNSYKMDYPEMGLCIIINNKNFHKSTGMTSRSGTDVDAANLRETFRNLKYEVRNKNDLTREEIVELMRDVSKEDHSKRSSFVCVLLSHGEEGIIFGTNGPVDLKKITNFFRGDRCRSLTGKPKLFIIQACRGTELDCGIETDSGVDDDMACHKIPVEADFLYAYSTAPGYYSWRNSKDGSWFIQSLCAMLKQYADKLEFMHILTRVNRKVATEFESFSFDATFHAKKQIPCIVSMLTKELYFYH
T1 sequence (P55210 whole entry, looked up): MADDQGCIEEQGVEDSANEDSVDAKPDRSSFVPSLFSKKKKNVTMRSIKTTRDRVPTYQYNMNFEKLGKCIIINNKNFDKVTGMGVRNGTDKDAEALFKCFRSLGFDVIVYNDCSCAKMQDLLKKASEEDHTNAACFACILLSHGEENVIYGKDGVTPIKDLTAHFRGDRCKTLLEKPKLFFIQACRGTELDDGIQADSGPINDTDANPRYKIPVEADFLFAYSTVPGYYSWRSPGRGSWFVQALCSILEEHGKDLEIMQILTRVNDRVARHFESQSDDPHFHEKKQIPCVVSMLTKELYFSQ

Serum [18] = assay: Drug uptake in C57/BL6 mouse serum at 25 mg/kg, iv measured after 8 hrs by LC/MS/MS analysis; type: ADME, organism-based; parameters: dose 25 mg/kg, route intravenous; details: in vivo; procedure, shortened: as §2
[19] = molecular target: T1, Caspase-3/Caspase-7 (Homo sapiens); assay: Activation of Caspase 3/7 in human U937 cells assessed as cleavage of Ac-DEVD-AFC at 1 uM after 16 hrs by fluorescence assay relative to control; type: cell-based; details: U-937
Procedure, shortened: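 U-937 cells, 50,000/well in phenol red-free RPMI-1640 with 10% FBS, preincubated 15 h at 37°C. Compound added from a 3x solution in media and tested in six wells. Lysis/caspase buffer contains 20 µM Ac-DEVD-AFC. […] 16 h slopes normalized to 0 h (0%) and staurosporine 16 h (100%).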

Row | SMILES | remaining at 3 h, 10 µM [1] [%] | IC50 [2] [µM] | other results
1 | C=CCc1cccc(/C=N/NC(=O)CN2CCN(Cc3ccc(F)cc3)CC2)c1O | 31 | 11.1 | –
2 | C=CCc1cc(F)cc(/C=N/NC(=O)CN2CCN(C(=O)c3ccc(F)cc3)CC2)c1O | 92 | 8.5 | Activity (Mus musculus [3]): Toxic
3 | CCCc1cccc(/C=N/NC(=O)CN2CCN(C(=O)c3ccccc3)CC2)c1O | 71 | 9.4 | –
4 | C=CCc1cccc(/C=N/NC(=O)CN2CCN(C(=O)c3ccc(C#N)cc3)CC2)c1O | 90 | 13.1 | –
5 | C=CCc1cccc(/C=N/NC(=O)CN2CCN(Cc3ccccc3)CC2)c1O [PAC-1] | 38 | 10.2 | viability at 50 µM (U-937 [4]): 54%; AUC [5]: 527 ng·h/mL; IC50 (EL4): 6.5 µM; IC50 (Jurkat): 4.4 µM; bioavailability [6]: 15.1%; Drug metabolism (Liver microsome): metabolite_detected; beta t1/2 (Mus musculus [7]): 0.41 h; IC50 [8]: 3 µM; half-life [9]: 2.1 h; Activity (U-937 [10]): 5%; IC50 [11]: 10 µM; Activity (Mus musculus [3]): Toxic; Activity (U-937 [12]): 22%; AUC [13]: 3510 ng·h/mL; Drug uptake (Serum [14]): Not Active; Activity (U-937 [15]): 19%; Kd [16]: 0.00128 µM; Activity [17]: 87%
6 | N#Cc1ccc(C(=O)N2CCN(CC(=O)N/N=C/c3cc(F)ccc3O)CC2)cc1 | 88 | 15.3 | –
7 | C=CCc1cc(F)cc(/C=N/NC(=O)CN2CCN(C(=O)c3ccccc3)CC2)c1O | 93 | 8.6 | viability at 50 µM (U-937 [4]): 54%; AUC [5]: 428 ng·h/mL; Drug uptake (Serum [18]): Active; IC50 (EL4): 7.3 µM; IC50 (Jurkat): 4.1 µM; bioavailability [6]: 8.5%; beta t1/2 (Mus musculus [7]): 2.008 h; IC50 [8]: 3.4 µM; Activity (U-937 [10]): 7%; IC50 [11]: 10 µM; Activity (Mus musculus [3]): Non-toxic; Activity (U-937 [12]): 20%; AUC [13]: 4850 ng·h/mL; Activity (U-937 [15]): 19%; Kd [16]: 0.00107 µM; Activity [17]: 67%
8 | C=CCc1cccc(/C=N/NC(=O)CN2CCN(Cc3ccc(S(N)(=O)=O)cc3)CC2)c1O | 84 | – | Drug uptake (Serum [14]): Not Active
9 | CCCc1cccc(/C=N/NC(=O)CN2CCN(Cc3ccc(C#N)cc3)CC2)c1O | 30 | 9 | –
10 | O=C(CN1CCN(C(=O)c2ccc(C(F)(F)F)cc2)CC1)N/N=C/c1cc(F)ccc1O | 87 | 8.7 | Activity (Mus musculus [3]): Non-toxic
11 | CCCc1cccc(/C=N/NC(=O)CN2CCN(Cc3ccc(S(N)(=O)=O)cc3)CC2)c1O | 61 | – | –
12 | CCCc1cc(F)cc(/C=N/NC(=O)CN2CCN(C(=O)c3ccccc3)CC2)c1O | 86 | 12.3 | –
13 | C=CCc1cc(F)cc(/C=N/NC(=O)CN2CCN(C(=O)c3ccc(C#N)cc3)CC2)c1O | 95 | – | Drug uptake (Serum [18]): Active
14 | C=CCc1cc(F)cc(/C=N/NC(=O)CN2CCN(Cc3ccccc3)CC2)c1O | 56 | 9.5 | –
15 | C=CCc1cccc(/C=N/NC(=O)CN2CCN(C(=O)c3ccc(F)cc3)CC2)c1O | 86 | 10.2 | viability at 50 µM (U-937 [4]): 49%; AUC [5]: 1540 ng·h/mL; Drug uptake (Serum [18]): Active; IC50 (EL4): 6.5 µM; IC50 (Jurkat): 4 µM; bioavailability [6]: 25.6%; beta t1/2 (Mus musculus [7]): 1.49 h; IC50 [8]: 3 µM; Activity (U-937 [10]): 2%; IC50 [11]: 9.3 µM; Activity (Mus musculus [3]): Non-toxic; Activity (U-937 [12]): 27%; AUC [13]: 6040 ng·h/mL; Activity (U-937 [15]): 22%; Kd [16]: 0.00146 µM; Activity [17]: 64%
16 | CCCc1cc(F)cc(/C=N/NC(=O)CN2CCN(C(=O)c3ccc(C#N)cc3)CC2)c1O | 66 | – | Drug uptake (Serum [18]): Active
17 | O=C(CN1CCN(C(=O)c2ccc(F)cc2)CC1)N/N=C/c1cc(F)ccc1O | 86 | 15.3 | –
18 | O=C(CN1CCN(C(=O)c2ccccc2)CC1)N/N=C/c1cc(F)ccc1O | 88 | 15.7 | –
19 | C=CCc1cccc(/C=N/NC(=O)CN2CCN(Cc3ccc(C#N)cc3)CC2)c1O | 48 | 13.7 | –
20 | CN[C@@H]1C[C@H]2O[C@@](C)([C@@H]1OC)n1c3ccccc3c3c4c(c5c6ccccc6n2c5c31)C(=O)NC4 | – | – | Activity [19]: 100%
21 | CCCc1cccc(/C=N/NC(=O)CN2CCN(Cc3ccccc3)CC2)c1O | 30 | 9.6 | –
22 | C=CCc1cccc(/C=N/NC(=O)CN2CCN(C(=O)c3ccc(C(F)(F)F)cc3)CC2)c1O | 85 | – | –
23 | C=CCc1cccc(/C=N/NC(=O)CN2CCN(C(=O)c3ccccc3)CC2)c1O | 89 | 12.1 | –
24 | CCCc1cccc(/C=N/NC(=O)CN2CCN(C(=O)c3ccc(F)cc3)CC2)c1O | 69 | 7.3 | –
25 | CCCc1cccc(/C=N/NC(=O)CN2CCN(C(=O)c3ccc(C#N)cc3)CC2)c1O | 61 | 12.8 | –
26 | O=C(CN1CCN(Cc2ccccc2)CC1)N/N=C/c1cc(F)ccc1O | 64 | 17 | –
27 | O=C(CN1CCN(Cc2ccccc2)CC1)N/N=C/c1ccccc1 | – | – | Kd [16]: > 1000 µM; Activity [17]: 3%

Now from value to compound, other results behind:

Row | remaining at 3 h, 10 µM [1] [%] | SMILES | IC50 [2] [µM] | other results
28 | 30 | O=C(CN1CCN(Cc2ccc(C(F)(F)F)cc2)CC1)N/N=C/c1cc(F)ccc1O | 4.7 | –
29 | 40 | CCCc1cc(F)cc(/C=N/NC(=O)CN2CCN(Cc3ccc(C(F)(F)F)cc3)CC2)c1O | – | –
30 | 57 | C=CCc1cc(F)cc(/C=N/NC(=O)CN2CCN(Cc3ccc(F)cc3)CC2)c1O | 10.3 | –
31 | 64 | CCCc1cccc(/C=N/NC(=O)CN2CCN(C(=O)c3ccc(C(F)(F)F)cc3)CC2)c1O | – | –
32 | 64 | CCCc1cc(F)cc(/C=N/NC(=O)CN2CCN(C(=O)c3ccc(C(F)(F)F)cc3)CC2)c1O | – | –
33 | 15 | CCCc1cccc(/C=N/NC(=O)CN2CCN(Cc3ccc(C(F)(F)F)cc3)CC2)c1O | – | –
34 | 49 | CCCc1cc(F)cc(/C=N/NC(=O)CN2CCN(Cc3ccc(C#N)cc3)CC2)c1O | 11.2 | –
35 | 49 | CCCc1cc(F)cc(/C=N/NC(=O)CN2CCN(Cc3ccccc3)CC2)c1O | 8.9 | –
36 | 90 | C=CCc1cc(F)cc(/C=N/NC(=O)CN2CCN(C(=O)c3ccc(C(F)(F)F)cc3)CC2)c1O | – | –
37 | 65 | C=CCc1cc(F)cc(/C=N/NC(=O)CN2CCN(Cc3ccc(C#N)cc3)CC2)c1O | 12.7 | –
38 | 67 | CCCc1cc(F)cc(/C=N/NC(=O)CN2CCN(C(=O)c3ccc(F)cc3)CC2)c1O | 7.5 | Activity (Mus musculus [3]): Toxic
39 | 48 | CCCc1cc(F)cc(/C=N/NC(=O)CN2CCN(Cc3ccc(F)cc3)CC2)c1O | 7.5 | –
40 | 62 | CCCc1cc(F)cc(/C=N/NC(=O)CN2CCN(Cc3ccc(S(N)(=O)=O)cc3)CC2)c1O | – | –
41 | 24 | CCCc1cccc(/C=N/NC(=O)CN2CCN(Cc3ccc(F)cc3)CC2)c1O | 10 | –
42 | 49 | C=CCc1cc(F)cc(/C=N/NC(=O)CN2CCN(Cc3ccc(C(F)(F)F)cc3)CC2)c1O | – | –
43 | 16 | C=CCc1cccc(/C=N/NC(=O)CN2CCN(Cc3ccc(C(F)(F)F)cc3)CC2)c1O | – | –
44 | 89 | C=CCc1cc(F)cc(/C=N/NC(=O)CN2CCN(Cc3ccc(S(N)(=O)=O)cc3)CC2)c1O | – | –
